Biological target: T1, KDAC8 (Homo sapiens, UniProt Q9BY41)
T1 sequence (Q9BY41 1-377): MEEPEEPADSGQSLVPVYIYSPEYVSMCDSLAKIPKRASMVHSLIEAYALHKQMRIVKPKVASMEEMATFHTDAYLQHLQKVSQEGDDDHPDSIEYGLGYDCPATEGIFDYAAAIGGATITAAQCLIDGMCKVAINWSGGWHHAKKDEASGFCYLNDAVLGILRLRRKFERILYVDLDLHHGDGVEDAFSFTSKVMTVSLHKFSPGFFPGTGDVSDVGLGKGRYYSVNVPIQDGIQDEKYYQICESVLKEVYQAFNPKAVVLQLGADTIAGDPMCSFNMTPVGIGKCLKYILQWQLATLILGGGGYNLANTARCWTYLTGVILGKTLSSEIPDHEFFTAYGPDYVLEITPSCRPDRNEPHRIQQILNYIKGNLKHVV
Experiment: KDAC8 endpoint in vitro deacetylation activity assay
Assay type: biochemical
Conditions: low ionic strength buffer; 200 nM KDAC8, 100 μM peptide, 25 °C, 15-60 min; average of n≥3; limit of reliable detection 0.0004 s^−1
Outline: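 KDAC8 carried a C-terminal His6 tag. It was expressed in ExpiSf9 cells after bacmid transfection (28 °C, 5 days, then 2 days of suspension amplification) and purified on cobalt (TALON) affinity resin. Peptides were N-terminally acetylated and C-terminally amidated. Buffer was 30 mM potassium phosphate pH 7.6 with 5% glycerol and no KCl. Product was detected with fluorescamine, and endpoint activity was averaged.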

Row | Substance | Specific activity of KDAC8 with biologically relevant putative KDAC substrates
1 | ITGK^acPSG | - (- indicates no activity above the limit of reliable detection (0.0004 s^−1).)
2 | EVGK^acLLN | - (- indicates no activity above the limit of reliable detection (0.0004 s^−1).)
3 | QTAK^acDAG | - (- indicates no activity above the limit of reliable detection (0.0004 s^−1).)
4 | GALK^acAPS | - (- indicates no activity above the limit of reliable detection (0.0004 s^−1).)
5 | EIGK^acTLA | - (- indicates no activity above the limit of reliable detection (0.0004 s^−1).)
6 | GTAK^acSVT | - (- indicates no activity above the limit of reliable detection (0.0004 s^−1).)
7 | LGGK^acQRA | - (- indicates no activity above the limit of reliable detection (0.0004 s^−1).)
8 | SVRK^acGIM | 0.0036 ± 0.0008 s^−1
9 | SHLK^acAHL | - (- indicates no activity above the limit of reliable detection (0.0004 s^−1).)
10 | TGGK^acAPR | - (- indicates no activity above the limit of reliable detection (0.0004 s^−1).)
11 | LSGK^acGNP | - (- indicates no activity above the limit of reliable detection (0.0004 s^−1).)
12 | APRK^acQLA | 0.00163 ± 0.00014 s^−1
13 | PEAK^acSLL | - (- indicates no activity above the limit of reliable detection (0.0004 s^−1).)
14 | GVGK^acYIN | 0.0007 ± 0.0004 s^−1
15 | AARK^acSAP | 0.0026 ± 0.0002 s^−1

— publication PMC8408915 (Biochemistry, 2021)
